Results of several laboratories.
Target: Serine/threonine-protein kinase OSR1 (OXSR1, Homo sapiens, UniProt O95747)

Structure (SMILES) | test | test system | setting | measurement | value
Cn1c2c(c3ccc(Cl)c(Cl)c31)C(C#N)C1(CCOCC1)NC2=O (centres unmarked) | thermal stability, DSF |  | 10 µM | ΔTm | -0.5 °C
Cc1sc(C(=O)NC2COC2)cc1-n1cc(NC(=O)Nc2c(F)cccc2Cl)cn1 | enzyme activity, inhibitor |  | 10 µM | remaining activity | 127%
COc1cc(Nc2cnc(C#N)c(O[C@H](C)CN(C)C)n2)ncc1-c1cnn(C)c1 | enzyme activity, inhibitor, radiometric |  | 10 µM | remaining activity | 106%
O=C1NC(=O)c2cc(Nc3ccc(F)cc3)c(Nc3ccc(F)cc3)cc21 | cell-free assay |  | 0.5 µM | remaining signal | 101%
Cn1cc(Cl)c2c(Oc3c(F)cc(Nc4cc(Cl)nc(N)n4)cc3F)ccnc21 | cell-free assay, competition with immobilised ligand |  | 0.1 µM | remaining binding | 93%
CCN1CCN(Cc2ccc(NC(=O)c3ccc(C)c(Oc4ccnc5[nH]ccc45)c3)cc2C(F)(F)F)CC1 | target engagement in cells, inhibitor, chemoproteomics | Huh-7 | 10 µM | inhibition | -24.5%
FC(F)(F)Oc1cccc(-c2cnc3ccc(-c4ccncc4)nn23)c1 | enzyme activity, inhibitor, radiometric |  | 5 µM | activity vs control | 104%
CO[C@@H](C)c1c(Nc2ccc([C@@H](N(C)C(=O)C3CCS(=O)(=O)CC3)C(F)(F)F)cc2)cnc2cc(Cl)nn12 | cell-free assay, competition with immobilised ligand |  | 1 µM | remaining binding | 100%
Cn1c2c(Cl)c(Cl)ccc2c2cn[nH]c(=O)c21 | thermal stability, DSF |  | 10 µM | ΔTm | -0.2 °C
Cc1ccc(Nc2nccc(N(C)c3ccc4c(C)n(C)nc4c3)n2)cc1S(N)(=O)=O | enzyme activity, inhibitor |  | 0.5 µM | remaining activity | 103%
Cn1c2c(c3ccc(Cl)c(Cl)c31)C(C#N)C1(CCNCC1)NC2=O (racemic) | thermal stability, DSF |  | 10 µM | ΔTm | -0.1 °C
Cc1cc(NC(=O)c2cccc(S(F)(F)(F)(F)F)c2)cc(-n2ccn3nc(-c4cccnc4)cc23)c1 | cell-free assay, competition with immobilised ligand |  | 1 µM | remaining binding | 100%
Cn1c2c(c3ccc(Cl)c(Cl)c31)C(C#N)C1(CCN(C(=O)OC(C)(C)C)CC1)NC2=O (racemic) | thermal stability, DSF |  | 10 µM | ΔTm | -0.1 °C
COCCOc1nc(-c2ccc(Cl)nc2)nc2c1CN(C(=O)c1ncn3ccccc13)CC2 | cell-free assay, competition with immobilised ligand |  | 0.1 µM | remaining binding | 100%
c1ccc(CNc2nc(N3CCOc4ccccc43)nc3c2CCCC3)cc1 | target engagement in cells, inhibitor, chemoproteomics |  | 20 mM | inhibition | -9%
N#CC1(c2ccccn2)CCN(Cc2cc(C(=O)N3CCCC3)c(=O)n3ccccc23)CC1 | cell-free assay, competition with immobilised ligand |  | 1 µM | remaining binding | 100%
COc1cc(Nc2c(C#N)cnc3cc(OCCCN4CCN(C)CC4)c(OC)cc23)c(Cl)cc1Cl | cell-free assay |  | 0.5 µM | remaining signal | 100%
